Test results: ChEMBL document CHEMBL1138570, “2-Acylhydrazino-5-arylpyrrole derivatives: synthesis and antifungal activity evaluation” (Eur J Med Chem, 2009)
≈ marks a conversion by molar mass, not a printed value.

Experiments:
Candida albicans [1] = assay: Antimicrobial activity against Candida albicans ATCC 10231 by broth microdilution method; assay type: functional
In short: (§1)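 MIC by NCCLS broth microdilution. Medium was RPMI 1640 with L-glutamine, buffered with 0.165 M MOPS at pH 7.0. Twofold drug dilutions ran 0.008–200 mg/L. Inoculum was set spectrophotometrically to 10⁶ CFU/mL, then diluted in medium to 2 ×10⁴ cells/mL. Plates were incubated overnight at 35 °C in humid air, agitated, and read visually and at 450 nm.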

Nakaseomyces glabratus [2] = assay: Antimicrobial activity against Candida glabrata by broth microdilution method; assay type: functional; in short: as §1
Candida parapsilosis [3] = assay: Antimicrobial activity against Candida parapsilosis by broth microdilution method; assay type: functional; conditions: Lodderomyces parapsilosis; in short: as §1
Pichia kudriavzevii [4] = assay: Antimicrobial activity against Candida krusei by broth microdilution method; assay type: functional; in short: as §1
Candida albicans [5] = assay: Antimicrobial activity against Candida albicans ATCC 10231 after 72 hrs by broth microdilution method; assay type: functional; conditions: ATCC 10231, 72 h
In short: (§2)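 MFC: after MIC reading, a sample from each well was plated on Sabouraud dextrose agar and incubated 72 h at 35 °C. MFC was taken as the minimum concentration killing >99% of the original inoculum. The MIC step was NCCLS broth microdilution in MOPS-buffered RPMI 1640 (pH 7.0), with 2 ×10⁴ cells/mL, overnight at 35 °C.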

Nakaseomyces glabratus [6] = assay: Antimicrobial activity against Candida glabrata after 72 hrs by broth microdilution method; assay type: functional; in short: as §2
Candida parapsilosis [7] = assay: Antimicrobial activity against Candida parapsilosis after 72 hrs by broth microdilution method; assay type: functional; conditions: Lodderomyces parapsilosis; in short: as §2
Pichia kudriavzevii [8] = assay: Antimicrobial activity against Candida krusei after 72 hrs by broth microdilution method; assay type: functional; in short: as §2
[9] = Toxicity against human MCF7 cells assessed as growth inhibition at 10 uM; assay type: cell-based; conditions: read-out: GI
[10] = Toxicity against human H460 cells assessed as growth inhibition at 10 uM; assay type: cell-based; conditions: NCI-H460 cells, read-out: GI
[11] = Toxicity against human SF268 cells assessed as growth inhibition at 10 uM; assay type: cell-based; conditions: SF-268 cells, read-out: GI

COC(=O)c1cc(-c2ccc(OC)cc2)[nH]c1NNC(C)=O
MIC (Candida albicans [1]): 3.12 µg/mL (≈ 10.3 µM) | MIC (Nakaseomyces glabratus [2]): 3.12 µg/mL (≈ 10.3 µM) | MIC (Candida parapsilosis [3]): 3.12 µg/mL (≈ 10.3 µM) | MIC (Pichia kudriavzevii [4]): 3.12 µg/mL (≈ 10.3 µM) | MFC (Candida albicans [5]): 3.12 µg/mL (≈ 10.3 µM) | MFC (Nakaseomyces glabratus [6]): 12.5 µg/mL (≈ 41.2 µM) | MFC (Candida parapsilosis [7]): 6.25 µg/mL (≈ 20.6 µM) | MFC (Pichia kudriavzevii [8]): 6.25 µg/mL (≈ 20.6 µM) | inhibition at 10 µM [9]: 0% | inhibition at 10 µM [10]: 0% | inhibition at 10 µM [11]: 0%

CCC(=O)NNc1[nH]c(-c2ccc(OC)cc2)cc1C#N
MIC (Candida albicans [1]): 0.39 µg/mL (≈ 1.37 µM) | MIC (Nakaseomyces glabratus [2]): 0.78 µg/mL (≈ 2.74 µM) | MIC (Candida parapsilosis [3]): 0.78 µg/mL (≈ 2.74 µM) | MIC (Pichia kudriavzevii [4]): 0.78 µg/mL (≈ 2.74 µM) | MFC (Candida albicans [5]): 6.25 µg/mL (≈ 22 µM) | MFC (Nakaseomyces glabratus [6]): 12.5 µg/mL (≈ 44 µM) | MFC (Candida parapsilosis [7]): 12.5 µg/mL (≈ 44 µM) | MFC (Pichia kudriavzevii [8]): 12.5 µg/mL (≈ 44 µM) | inhibition at 10 µM [9]: 4.6% | inhibition at 10 µM [10]: 0% | inhibition at 10 µM [11]: 2.1%

COc1ccc(-c2cc(C#N)c(NNC(C)=O)[nH]2)cc1
MIC (Candida albicans [1]): 1.56 µg/mL (≈ 5.77 µM) | MIC (Nakaseomyces glabratus [2]): 3.12 µg/mL (≈ 11.5 µM) | MIC (Candida parapsilosis [3]): 3.12 µg/mL (≈ 11.5 µM) | MIC (Pichia kudriavzevii [4]): 1.56 µg/mL (≈ 5.77 µM) | MFC (Candida albicans [5]): 6.25 µg/mL (≈ 23.1 µM) | MFC (Nakaseomyces glabratus [6]): 12.5 µg/mL (≈ 46.2 µM) | MFC (Candida parapsilosis [7]): 6.25 µg/mL (≈ 23.1 µM) | MFC (Pichia kudriavzevii [8]): 3.12 µg/mL (≈ 11.5 µM) | inhibition at 10 µM [9]: 0% | inhibition at 10 µM [10]: 0% | inhibition at 10 µM [11]: 0%

CCOC(=O)NNc1[nH]c(-c2ccc(OC)cc2)cc1C#N
MIC (Candida albicans [1]): 3.12 µg/mL (≈ 10.4 µM) | MIC (Nakaseomyces glabratus [2]): 12.5 µg/mL (≈ 41.6 µM) | MIC (Candida parapsilosis [3]): 25 µg/mL (≈ 83.2 µM) | MIC (Pichia kudriavzevii [4]): 25 µg/mL (≈ 83.2 µM) | MFC (Candida albicans [5]): 3.12 µg/mL (≈ 10.4 µM) | MFC (Nakaseomyces glabratus [6]): 50 µg/mL (≈ 166 µM) | MFC (Candida parapsilosis [7]): 100 µg/mL (≈ 333 µM) | MFC (Pichia kudriavzevii [8]): 50 µg/mL (≈ 166 µM) | inhibition at 10 µM [9]: 0.9% | inhibition at 10 µM [10]: 31% | inhibition at 10 µM [11]: 0%

COCCC(=O)NNc1[nH]c(-c2ccc(OC)cc2)cc1C(=O)OC
MIC (Candida albicans [1]): 6.25 µg/mL (≈ 18 µM) | MIC (Nakaseomyces glabratus [2]): 6.25 µg/mL (≈ 18 µM) | MIC (Candida parapsilosis [3]): 6.25 µg/mL (≈ 18 µM) | MIC (Pichia kudriavzevii [4]): 6.25 µg/mL (≈ 18 µM) | MFC (Candida albicans [5]): 6.25 µg/mL (≈ 18 µM) | MFC (Nakaseomyces glabratus [6]): 25 µg/mL (≈ 72 µM) | MFC (Candida parapsilosis [7]): 12.5 µg/mL (≈ 36 µM) | MFC (Pichia kudriavzevii [8]): 25 µg/mL (≈ 72 µM)

C[C@@H]1[C@H](O)[C@@H](C)/C=C/C=C/C=C/C=C/C=C/C=C/C=C/[C@H](O[C@@H]2O[C@H](C)[C@@H](O)[C@H](N)[C@@H]2O)C[C@@H]2O[C@](O)(C[C@@H](O)C[C@@H](O)[C@H](O)CC[C@@H](O)C[C@@H](O)CC(=O)O[C@H]1C)C[C@H](O)[C@H]2C(=O)O [AMPHOTERICIN B]
MIC (Candida albicans [1]): 0.39 µg/mL (≈ 0.422 µM) | MIC (Nakaseomyces glabratus [2]): 0.78 µg/mL (≈ 0.844 µM) | MIC (Candida parapsilosis [3]): 0.78 µg/mL (≈ 0.844 µM) | MIC (Pichia kudriavzevii [4]): 0.78 µg/mL (≈ 0.844 µM) | MFC (Candida albicans [5]): 0.78 µg/mL (≈ 0.844 µM) | MFC (Nakaseomyces glabratus [6]): 1.56 µg/mL (≈ 1.69 µM) | MFC (Candida parapsilosis [7]): 1.56 µg/mL (≈ 1.69 µM) | MFC (Pichia kudriavzevii [8]): 1.56 µg/mL (≈ 1.69 µM)

OC(Cn1cncn1)(Cn1cncn1)c1ccc(F)cc1F [FLUCONAZOLE]
MIC (Candida albicans [1]): 0.78 µg/mL (≈ 2.55 µM) | MIC (Nakaseomyces glabratus [2]): 12.5 µg/mL (≈ 40.8 µM) | MIC (Candida parapsilosis [3]): 0.39 µg/mL (≈ 1.27 µM) | MIC (Pichia kudriavzevii [4]): 25 µg/mL (≈ 81.6 µM) | MFC (Candida albicans [5]): > 100 µg/mL | MFC (Nakaseomyces glabratus [6]): > 100 µg/mL | MFC (Candida parapsilosis [7]): > 100 µg/mL | MFC (Pichia kudriavzevii [8]): 50 µg/mL (≈ 163 µM)
